From ChEMBL document CHEMBL4393681, “The identification of naturally occurring labdane diterpenoid calcaratarin D as a potential anti-inflammatory agent” (Eur J Med Chem, 2019)

Columns and labels:
[1] = Cytotoxicity against mouse RAW264.7 cells assessed as cell viability at 0.1 uM incubated for 18 hrs by celltiter-glo luminescent assay relative to control; assay type: cell-based; conditions: read-out: Activity
How it was run: (§1)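 Non-stimulated RAW264.7 cells were exposed to 0.1, 1, 5 and 20 µM compound from 100 mM DMSO stocks. Percent viability is the mean of three separate experiments with triplicate samples.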

[2] = system: RAW264.7; assay: Anti-inflammatory activity in mouse RAW264.7 cells assessed as inhibition of LPS-induced IL-6 production at 20 uM pretreated for 1 hr followed by LPS stimulation and measured after 18 hrs by ELISA relative to control; assay type: functional; design: scale not given: the % may be the effect or the level left
How it was run: (§2)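 DMSO stocks (100 mM) were tested at 0.1, 1, 5 and 20 µM on LPS-stimulated RAW264.7 cells, with dexamethasone 1 µM as positive control. Secreted TNF-α or IL-6 was normalized to the percentage of viable LPS-stimulated cells at each concentration. Mean of three separate experiments, each in triplicate.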

[3] = Cytotoxicity against mouse RAW264.7 cells assessed as cell viability at 5 uM incubated for 18 hrs by celltiter-glo luminescent assay relative to control; assay type: cell-based; conditions: read-out: Activity; how it was run: as §1
[4] = Cytotoxicity against mouse RAW264.7 cells assessed as cell viability at 20 uM incubated for 18 hrs by celltiter-glo luminescent assay relative to control; assay type: cell-based; conditions: read-out: Activity; how it was run: as §1
[5] = system: RAW264.7; assay: Anti-inflammatory activity in mouse RAW264.7 cells assessed as inhibition of LPS-induced TNFalpha production at 20 uM pretreated for 1 hr followed by LPS stimulation and measured after 18 hrs by ELISA relative to control; assay type: functional; design: scale not given: the % may be the effect or the level left; how it was run: as §2
[6] = system: RAW264.7; assay: Anti-inflammatory activity in mouse RAW264.7 cells assessed as inhibition of LPS-induced IL-6 production at 0.1 uM pretreated for 1 hr followed by LPS stimulation and measured after 18 hrs by ELISA relative to control; assay type: functional; design: scale not given: the % may be the effect or the level left; how it was run: as §2
[7] = Cytotoxicity against mouse RAW264.7 cells assessed as cell viability at 1 uM incubated for 18 hrs by celltiter-glo luminescent assay relative to control; assay type: cell-based; conditions: read-out: Activity; how it was run: as §1
[8] = system: RAW264.7; assay: Anti-inflammatory activity in mouse RAW264.7 cells assessed as inhibition of LPS-induced TNFalpha production at 1 uM pretreated for 1 hr followed by LPS stimulation and measured after 18 hrs by ELISA relative to control; assay type: functional; design: scale not given: the % may be the effect or the level left; how it was run: as §2
[9] = system: RAW264.7; assay: Anti-inflammatory activity in mouse RAW264.7 cells assessed as inhibition of LPS-induced TNFalpha production at 5 uM pretreated for 1 hr followed by LPS stimulation and measured after 18 hrs by ELISA relative to control; assay type: functional; design: scale not given: the % may be the effect or the level left; how it was run: as §2
[10] = system: RAW264.7; assay: Anti-inflammatory activity in mouse RAW264.7 cells assessed as inhibition of LPS-induced IL-6 production at 5 uM pretreated for 1 hr followed by LPS stimulation and measured after 18 hrs by ELISA relative to control; assay type: functional; design: scale not given: the % may be the effect or the level left; how it was run: as §2
[11] = system: RAW264.7; assay: Anti-inflammatory activity in mouse RAW264.7 cells assessed as inhibition of LPS-induced IL-6 production at 1 uM pretreated for 1 hr followed by LPS stimulation and measured after 18 hrs by ELISA relative to control; assay type: functional; design: scale not given: the % may be the effect or the level left; how it was run: as §2
[12] = system: RAW264.7; assay: Anti-inflammatory activity in mouse RAW264.7 cells assessed as inhibition of LPS-induced TNFalpha production at 0.1 uM pretreated for 1 hr followed by LPS stimulation and measured after 18 hrs by ELISA relative to control; assay type: functional; design: scale not given: the % may be the effect or the level left; how it was run: as §2

Row | SMILES | viability at 18 h, 0.1 µM [1] [%] | Activity [2] [%] | viability at 18 h, 5 µM [3] [%] | viability at 18 h, 20 µM [4] [%] | Activity [5] [%] | Activity [6] [%] | viability at 18 h, 1 µM [7] [%] | Activity [8] [%] | Activity [9] [%] | Activity [10] [%] | Activity [11] [%] | Activity [12] [%]
1 | C=C1CC[C@H]2C(C)(C)CCC[C@]2(C)[C@H]1C/C=C1/CCOC1=O | 103 | 64.8 | 95.4 | 85 | 48 | 101.5 | 101 | 81.8 | 69.9 | 85.6 | 94.1 | 99.8
2 | C=C1CC[C@H]2C(C)(C)CCC[C@]2(C)[C@H]1/C=C/C1=CCOC1=O [VILLOSIN] | 104 | 170.1 | 103 | 59 | 133.5 | 98.4 | 105 | 86.6 | 74.6 | 101.5 | 87.6 | 80.4
3 | CC1(C)CCC[C@@]2(C)[C@H]1CC[C@]1(CO1)[C@@H]2C/C=C1\CCOC1=O | 97.8 | 63.9 | 95.1 | 85.7 | 33.1 | 102.3 | 97.6 | 88.3 | 55.6 | 81.4 | 92.3 | 100.3
4 | C=C1CC[C@H]2C(C)(C)CCC[C@]2(C)[C@H]1C[C@H](O)[C@H]1C(=O)OC[C@H]1O | 108 | 71.8 | 107 | 98.3 | 86.8 | 104.6 | 106 | 108.6 | 109.5 | 104.3 | 101.7 | 111.1
5 | C=C1CC[C@H]2C(C)(C)CCC[C@]2(C)[C@H]1C/C=C1\CC(O)OC1=O (some centres undefined) | 102 | 59.4 | 86.3 | 79 | 71.1 | 99.1 | 92.7 | 89.6 | 81.9 | 64 | 82.4 | 100.2
6 | C=C1CC[C@H]2C(C)(C)CCC[C@]2(C)[C@H]1C/C=C(\CCO)C(=O)O | 102 | 63.5 | 96.6 | 87.6 | 50.2 | 106 | 99.2 | 80.7 | 60.7 | 79.9 | 88.3 | 104.7
7 | C=C1CC[C@H]2C(C)(C)CCC[C@]2(C)[C@H]1C/C=C1\CCOC1=O | 103 | 76.3 | 102 | 100 | 52.6 | 103 | 107 | 94.6 | 73.1 | 83.9 | 93.9 | 104.4
